Values after ≈ are worked out from the molar mass of the structure shown. Active and inactive are the calls of the source. The rule behind the calls is not given here.
Tests used:
[1] = Cmax in rat at 5 mg/kg, po; assay type: ADME, organism-based; set-up: dose 5 mg/kg, route oral; details: in vivo
Procedure, shortened: (§1)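 Rat and dog given single iv dose of 1 mg/kg and oral dose of 5 mg/kg. Oral AUC, Cmax and half-life and iv clearance were derived from plasma levels.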

Rattus norvegicus [2] = experiment: Antiinflammatory activity in rat adjuvant induced arthritis model assessed as suppression of Mycobacterium tuberculosis H37 RA induced paw swelling at 30 mg/kg measured from day 11 to 15 relative to vehicle control; assay type: functional, organism-based
Procedure, shortened: (§2)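 Rat adjuvant-induced arthritis: paw widths measured, then 0.25 mg adjuvant (Mycobacterium tuberculosis H37 RA) in 100 µl mineral oil given intradermally at tail base (day 0). On day 11, width of both paws was re-measured as percent change from day 0, and rats were randomized on this and body weight before dosing. Rats were euthanized day 15 without further dosing and paw width measured.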

Cytochrome P450 1A2 [3] = molecular target: T1, Cytochrome P450 1A2 (Homo sapiens, UniProt P05177); experiment: Inhibition of CYP1A2 (unknown origin) at 10 uM; assay type: ADME
Procedure, shortened: (§3)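 Inhibition of CYP1A2, 2B6, 2C19, 2C8, 2C9, 2D6 and 3A4 tested in vitro at concentrations up to 10 µM.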

[4] = molecular target: Prostaglandin G/H synthase 2 (Homo sapiens) (UniProt P35354); experiment: Inhibition of COX2 (unknown origin) at 10 uM
Procedure, shortened: (§4)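 Off-target selectivity panel covering 13 receptors, four ion channels, one transporter and one enzyme, plus prostanoid DP1, FP, IP and TP receptors and COX-1/2. Test concentration 10 µM.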

Cytochrome P450 2B6 [5] = molecular target: T2, Cytochrome P450 2B6 (Homo sapiens, UniProt P20813); experiment: Inhibition of CYP2B6 (unknown origin) at 10 uM; assay type: ADME; procedure, shortened: as §3
Cytochrome P450 2C8 [6] = molecular target: T3, Cytochrome P450 2C8 (Homo sapiens, UniProt P10632); experiment: Inhibition of CYP2C8 (unknown origin); assay type: ADME; procedure, shortened: as §3
[7] = molecular target: Sodium-dependent noradrenaline transporter (Homo sapiens) (UniProt P23975); experiment: Inhibition of human norepinephrine transporter at 10 uM
[8] = molecular target: L-type calcium channel diltiazem binding site (Homo sapiens, UniProt O60840+Q01668+Q13698+Q13936); experiment: Inhibition of L-type calcium channel diltiazem binding site (unknown origin) at 10 uM; assay type: protein assay; procedure, shortened: as §4
Cytochrome P450 2D6 [9] = molecular target: T4, Cytochrome P450 2D6 (Homo sapiens, UniProt P10635); experiment: Inhibition of CYP2D6 (unknown origin); assay type: ADME; procedure, shortened: as §3
[10] = molecular target: Prostaglandin F2-alpha receptor (Homo sapiens) (UniProt P43088); experiment: Inhibition of prostaglandin FP receptor (unknown origin) at 10 uM; procedure, shortened: as §4
Cytochrome P450 2C19 [11] = molecular target: T5, Cytochrome P450 2C19 (Homo sapiens, UniProt P33261); experiment: Inhibition of CYP2C19 (unknown origin); assay type: ADME; procedure, shortened: as §3
[12] = Oral bioavailability in dog at 5 mg/kg; assay type: ADME, organism-based, Canis lupus familiaris; details: in vivo
[13] = Volume of distribution at steady state in dog at 1 mg/kg, iv or 5 mg/kg, po; assay type: ADME, organism-based, Canis lupus familiaris; details: in vivo, read-out: Vdss
[14] = molecular target: Muscarinic acetylcholine receptor M2 (Homo sapiens) (UniProt P08172); experiment: Inhibition of human muscarinic M2 receptor at 10 uM; procedure, shortened: as §4
[15] = molecular target: Histamine H1 receptor (Homo sapiens) (UniProt P35367); experiment: Inhibition of human histamine H1 receptor at 10 uM; procedure, shortened: as §4
Cytochrome P450 2C8 [16] = molecular target: T3, Cytochrome P450 2C8; experiment: Inhibition of CYP2C8 (unknown origin) at 10 uM; assay type: ADME; procedure, shortened: as §3
[17] = Cmax in dog at 5 mg/kg, po; assay type: ADME, organism-based, Canis lupus familiaris; set-up: dose 5 mg/kg, route oral; details: in vivo; procedure, shortened: as §1
[18] = AUC in rat at 5 mg/kg, po; assay type: ADME, organism-based; details: in vivo; procedure, shortened: as §1
[19] = Oral bioavailability in rat at 5 mg/kg; assay type: ADME, organism-based; details: in vivo
[20] = molecular target: Prostaglandin D2 receptor (Homo sapiens) (UniProt Q13258); experiment: Inhibition of prostaglandin DP1 receptor (unknown origin) at 10 uM; procedure, shortened: as §4
[21] = molecular target: Thromboxane A2 receptor (Homo sapiens) (UniProt P21731); experiment: Inhibition of prostaglandin TP receptor (unknown origin) at 10 uM; procedure, shortened: as §4
Cytochrome P450 2D6 [22] = molecular target: T4, Cytochrome P450 2D6; experiment: Inhibition of CYP2D6 (unknown origin) at 10 uM; assay type: ADME; procedure, shortened: as §3
[23] = molecular target: L-type calcium channel dihydropyridine binding site (Homo sapiens, UniProt O60840+Q01668+Q13698+Q13936); experiment: Inhibition of L-type calcium channel dihydropyridine binding site (unknown origin) at 10 uM; assay type: protein assay; procedure, shortened: as §4
Cytochrome P450 2C9 [24] = molecular target: T6, Cytochrome P450 2C9 (Homo sapiens, UniProt P11712); experiment: Inhibition of CYP2C9 (unknown origin) at 10 uM; assay type: ADME; procedure, shortened: as §3
[25] = Volume of distribution at steady state in rat at 1 mg/kg, iv or 5 mg/kg, po; assay type: ADME, organism-based; details: in vivo, read-out: Vdss
[26] = Clearance in dog at 1 mg/kg, iv; assay type: ADME, organism-based, Canis lupus familiaris; details: in vivo; procedure, shortened: as §1
[27] = molecular target: L-type calcium channel verapamil binding site (Homo sapiens, UniProt O60840+Q01668+Q13698+Q13936); experiment: Inhibition of L-type calcium channel verapamil binding site (unknown origin) at 10 uM; assay type: protein assay; procedure, shortened: as §4
Cytochrome P450 2C9 [28] = molecular target: T6, Cytochrome P450 2C9; experiment: Inhibition of CYP2C9 (unknown origin); assay type: ADME; procedure, shortened: as §3
[29] = molecular target: Prostaglandin G/H synthase 1 (Homo sapiens) (UniProt P23219); experiment: Inhibition of COX1 (unknown origin) at 10 uM; procedure, shortened: as §4
[30] = Aqueous solubility of compound at pH 6 at 2 mM after 20 hrs by HPLC; assay type: physicochemical; details: aqueous medium
Procedure, shortened: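 Samples in DMSO dried 12 h, then redissolved at pH 6 at a 2 mM target concentration. Stirred 20 h, filtered through 0.7 µm GF filter. Filtrate concentration measured by HPLC against a DMSO standard curve.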

Cytochrome P450 2B6 [31] = molecular target: T2, Cytochrome P450 2B6; experiment: Inhibition of CYP2B6 (unknown origin); assay type: ADME; procedure, shortened: as §3
[32] = molecular target: D(1A) dopamine receptor (Homo sapiens) (UniProt P21728); experiment: Inhibition of human dopamine D1 receptor at 10 uM; procedure, shortened: as §4
[33] = Half life in rat at 5 mg/kg, po; assay type: ADME, organism-based; details: in vivo; procedure, shortened: as §1
[34] = molecular target: D(2) dopamine receptor (Homo sapiens) (UniProt P14416); experiment: Inhibition of human dopamine D2 short receptor at 10 uM; procedure, shortened: as §4
[35] = Half life in dog at 5 mg/kg, po; assay type: ADME, organism-based, Canis lupus familiaris; details: in vivo; procedure, shortened: as §1
[36] = molecular target: Adrenergic receptor alpha-2 (Rattus norvegicus) (UniProt P22086+P19328+P22909); experiment: Inhibition of rat adrenergic alpha2 receptor at 10 uM; procedure, shortened: as §4
[37] = Clearance in rat at 1 mg/kg, iv; assay type: ADME, organism-based; details: in vivo; procedure, shortened: as §1
Rattus norvegicus [38] = experiment: Antiinflammatory activity in orally dosed rat MIA model assessed as inhibition of differential weight bearing measured 30 mins post dose by incapacitance test; assay type: functional, organism-based
Procedure, shortened: (§5)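 MIA 0.3 mg in 50 µL saline injected into right knee and saline into left knee of rats on day 0. Day 12: randomized, single oral dose in 10% acacia in water plus 0.05% antifoam at 0.3–10 mg/kg, with diclofenac 5 mg/kg. Hind-limb weight distribution measured by incapacitance tester 30 min post dose. n = 5/group, Dunnett's test versus vehicle.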

[39] = molecular target: Adrenergic receptor alpha-1 (Rattus norvegicus) (UniProt P15823+P23944+P43140); experiment: Inhibition of rat adrenergic alpha1 receptor at 10 uM; procedure, shortened: as §4
[40] = molecular target: Beta-1 adrenergic receptor (Homo sapiens) (UniProt P08588); experiment: Inhibition of human adrenergic beta1 receptor at 10 uM; procedure, shortened: as §4
[41] = molecular target: Beta-2 adrenergic receptor (Homo sapiens) (UniProt P07550); experiment: Inhibition of human adrenergic beta2 receptor at 10 uM; procedure, shortened: as §4
Cytochrome P450 2C19 [42] = molecular target: T5, Cytochrome P450 2C19; experiment: Inhibition of CYP2C19 (unknown origin) at 10 uM; assay type: ADME; procedure, shortened: as §3
[43] = molecular target: Voltage-gated inwardly rectifying potassium channel KCNH2 (Homo sapiens, UniProt Q12809); experiment: Inhibition of human ERG up to 100 uM by [H3]-astemizole binding assay
Procedure, shortened: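 hERG activity measured as displacement of [3H]-astemizole binding, compound tested up to 100 µM.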

Cytochrome P450 3A4 [44] = molecular target: T7, Cytochrome P450 3A4 (Homo sapiens, UniProt P08684); experiment: Inhibition of CYP3A4 (unknown origin) at 10 uM; assay type: ADME; procedure, shortened: as §3
[45] = molecular target: Prostacyclin receptor (Homo sapiens) (UniProt P43119); experiment: Inhibition of prostaglandin IP receptor (unknown origin) at 10 uM; procedure, shortened: as §4
[46] = AUC in dog at 5 mg/kg, po; assay type: ADME, organism-based, Canis lupus familiaris; details: in vivo; procedure, shortened: as §1
[47] = molecular target: Acetylcholinesterase (Homo sapiens) (UniProt P22303); experiment: Inhibition of human acetylcholinesterase at 10 uM
Cytochrome P450 1A2 [48] = molecular target: T1, Cytochrome P450 1A2; experiment: Inhibition of CYP1A2 (unknown origin); assay type: ADME; procedure, shortened: as §3
[49] = molecular target: Mu-type opioid receptor (Homo sapiens) (UniProt P35372); experiment: Inhibition of human Mu-type opioid receptor 10 uM; procedure, shortened: as §4
Cytochrome P450 3A4 [50] = molecular target: T7, Cytochrome P450 3A4; experiment: Inhibition of CYP3A4 (unknown origin); assay type: ADME; procedure, shortened: as §3
[51] = molecular target: Muscarinic acetylcholine receptor M3 (Homo sapiens) (UniProt P20309); experiment: Inhibition of human muscarinic M3 receptor at 10 uM; procedure, shortened: as §4
Rattus norvegicus [52] = experiment: Antiinflammatory activity in rat adjuvant induced arthritis model assessed as suppression of Mycobacterium tuberculosis H37 RA induced paw swelling at 10 mg/kg measured from day 11 to 15 relative to vehicle control; assay type: functional, organism-based; procedure, shortened: as §2
Rattus norvegicus [53] = experiment: Antiinflammatory activity in rat MIA model assessed as inhibition of differential weight bearing at 5 mg/kg, po measured 30 mins post dose by incapacitance test; assay type: functional, organism-based; procedure, shortened: as §5

T4 sequence (P10635 whole entry): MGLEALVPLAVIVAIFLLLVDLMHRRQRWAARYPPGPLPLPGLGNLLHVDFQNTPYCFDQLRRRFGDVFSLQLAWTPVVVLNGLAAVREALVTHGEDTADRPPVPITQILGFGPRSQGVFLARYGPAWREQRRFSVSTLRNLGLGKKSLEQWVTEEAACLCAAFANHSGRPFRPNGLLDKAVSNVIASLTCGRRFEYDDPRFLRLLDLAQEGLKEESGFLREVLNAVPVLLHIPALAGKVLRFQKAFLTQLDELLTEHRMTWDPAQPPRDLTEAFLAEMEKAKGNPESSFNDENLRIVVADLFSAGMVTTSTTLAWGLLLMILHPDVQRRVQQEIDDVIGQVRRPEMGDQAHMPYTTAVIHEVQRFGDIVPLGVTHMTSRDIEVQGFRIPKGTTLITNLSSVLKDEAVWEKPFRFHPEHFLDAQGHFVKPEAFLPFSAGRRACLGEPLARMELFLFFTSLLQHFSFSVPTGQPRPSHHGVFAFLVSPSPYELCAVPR
T7 sequence (P08684 whole entry): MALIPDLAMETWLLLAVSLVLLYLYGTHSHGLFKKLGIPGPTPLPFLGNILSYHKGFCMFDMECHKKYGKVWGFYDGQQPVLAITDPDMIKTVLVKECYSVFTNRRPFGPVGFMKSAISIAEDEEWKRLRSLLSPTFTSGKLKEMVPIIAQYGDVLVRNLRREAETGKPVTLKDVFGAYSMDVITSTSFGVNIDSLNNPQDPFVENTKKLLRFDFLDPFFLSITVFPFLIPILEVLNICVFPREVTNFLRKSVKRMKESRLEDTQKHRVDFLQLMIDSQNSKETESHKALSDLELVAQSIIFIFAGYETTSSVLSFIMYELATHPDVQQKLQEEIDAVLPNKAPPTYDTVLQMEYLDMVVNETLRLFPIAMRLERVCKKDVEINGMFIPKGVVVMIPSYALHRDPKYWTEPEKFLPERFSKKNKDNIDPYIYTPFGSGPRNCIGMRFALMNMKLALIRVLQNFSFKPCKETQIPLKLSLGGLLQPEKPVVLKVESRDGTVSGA
T1 sequence (P05177 whole entry): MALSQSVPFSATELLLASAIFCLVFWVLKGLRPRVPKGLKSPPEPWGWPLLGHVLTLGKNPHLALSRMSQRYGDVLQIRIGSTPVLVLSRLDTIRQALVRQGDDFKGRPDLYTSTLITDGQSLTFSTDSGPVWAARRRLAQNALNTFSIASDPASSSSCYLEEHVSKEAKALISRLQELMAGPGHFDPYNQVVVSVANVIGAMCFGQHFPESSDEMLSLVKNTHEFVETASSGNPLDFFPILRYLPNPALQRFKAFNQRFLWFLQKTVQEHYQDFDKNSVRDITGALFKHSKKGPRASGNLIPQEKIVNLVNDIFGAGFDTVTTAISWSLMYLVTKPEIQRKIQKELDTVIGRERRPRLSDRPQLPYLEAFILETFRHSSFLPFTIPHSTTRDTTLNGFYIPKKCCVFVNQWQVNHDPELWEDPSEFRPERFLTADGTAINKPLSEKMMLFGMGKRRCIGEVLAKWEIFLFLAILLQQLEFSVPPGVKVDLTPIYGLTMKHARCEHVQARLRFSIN
T5 sequence (P33261 whole entry): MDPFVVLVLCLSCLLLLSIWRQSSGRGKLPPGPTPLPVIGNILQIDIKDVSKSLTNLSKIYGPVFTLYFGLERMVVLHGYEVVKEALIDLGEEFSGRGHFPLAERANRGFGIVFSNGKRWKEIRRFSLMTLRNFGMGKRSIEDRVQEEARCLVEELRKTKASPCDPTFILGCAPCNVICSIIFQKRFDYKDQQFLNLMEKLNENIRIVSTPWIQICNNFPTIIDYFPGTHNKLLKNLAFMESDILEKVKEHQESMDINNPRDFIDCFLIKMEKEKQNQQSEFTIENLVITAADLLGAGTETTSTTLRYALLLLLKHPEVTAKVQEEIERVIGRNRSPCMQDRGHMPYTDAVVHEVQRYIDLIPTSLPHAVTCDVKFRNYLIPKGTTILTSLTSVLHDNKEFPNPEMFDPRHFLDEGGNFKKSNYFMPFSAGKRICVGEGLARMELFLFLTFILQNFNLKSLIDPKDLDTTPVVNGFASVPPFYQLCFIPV
T2 sequence (P20813 whole entry): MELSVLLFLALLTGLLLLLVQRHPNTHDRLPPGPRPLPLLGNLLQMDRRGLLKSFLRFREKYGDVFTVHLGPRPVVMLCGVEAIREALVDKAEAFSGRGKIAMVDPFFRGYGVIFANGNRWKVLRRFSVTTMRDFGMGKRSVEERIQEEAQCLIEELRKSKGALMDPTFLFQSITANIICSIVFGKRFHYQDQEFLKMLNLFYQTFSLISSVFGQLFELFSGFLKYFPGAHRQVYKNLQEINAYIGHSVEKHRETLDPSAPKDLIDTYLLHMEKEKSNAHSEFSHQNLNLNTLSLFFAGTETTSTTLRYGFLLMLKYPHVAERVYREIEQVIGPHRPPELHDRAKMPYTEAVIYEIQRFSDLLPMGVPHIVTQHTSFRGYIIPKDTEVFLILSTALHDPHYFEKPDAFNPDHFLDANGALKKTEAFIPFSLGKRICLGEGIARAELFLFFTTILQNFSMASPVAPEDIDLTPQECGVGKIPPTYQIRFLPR
T6 sequence (P11712 whole entry): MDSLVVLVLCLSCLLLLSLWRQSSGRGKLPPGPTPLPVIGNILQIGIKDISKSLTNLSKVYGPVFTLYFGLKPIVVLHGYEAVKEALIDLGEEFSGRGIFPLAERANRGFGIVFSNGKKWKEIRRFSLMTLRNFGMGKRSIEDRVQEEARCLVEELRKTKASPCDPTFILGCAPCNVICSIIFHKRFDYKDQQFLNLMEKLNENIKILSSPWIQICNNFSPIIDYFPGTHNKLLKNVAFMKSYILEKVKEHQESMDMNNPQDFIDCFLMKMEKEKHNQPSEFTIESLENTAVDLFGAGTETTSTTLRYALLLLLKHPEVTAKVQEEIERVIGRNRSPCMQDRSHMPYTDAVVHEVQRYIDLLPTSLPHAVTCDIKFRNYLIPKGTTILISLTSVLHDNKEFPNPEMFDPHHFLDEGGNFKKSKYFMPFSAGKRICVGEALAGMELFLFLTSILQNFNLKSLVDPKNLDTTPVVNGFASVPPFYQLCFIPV
T3 sequence (P10632 whole entry): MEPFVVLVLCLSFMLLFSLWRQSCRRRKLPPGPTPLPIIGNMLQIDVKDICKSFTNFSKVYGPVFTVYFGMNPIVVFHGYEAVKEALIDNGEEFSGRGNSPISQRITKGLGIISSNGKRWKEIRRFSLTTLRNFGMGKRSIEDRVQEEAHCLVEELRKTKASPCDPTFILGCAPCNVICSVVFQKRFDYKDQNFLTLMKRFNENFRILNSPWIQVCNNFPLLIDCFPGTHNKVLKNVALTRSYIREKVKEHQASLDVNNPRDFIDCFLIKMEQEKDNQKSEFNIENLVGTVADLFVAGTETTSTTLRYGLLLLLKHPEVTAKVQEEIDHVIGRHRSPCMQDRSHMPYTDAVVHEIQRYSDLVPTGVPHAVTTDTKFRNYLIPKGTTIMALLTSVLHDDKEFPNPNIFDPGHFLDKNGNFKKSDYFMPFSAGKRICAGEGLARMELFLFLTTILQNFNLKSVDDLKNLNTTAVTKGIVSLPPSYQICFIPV
Voltage-gated inwardly rectifying potassium channel KCNH2, sequence (Q12809 whole entry): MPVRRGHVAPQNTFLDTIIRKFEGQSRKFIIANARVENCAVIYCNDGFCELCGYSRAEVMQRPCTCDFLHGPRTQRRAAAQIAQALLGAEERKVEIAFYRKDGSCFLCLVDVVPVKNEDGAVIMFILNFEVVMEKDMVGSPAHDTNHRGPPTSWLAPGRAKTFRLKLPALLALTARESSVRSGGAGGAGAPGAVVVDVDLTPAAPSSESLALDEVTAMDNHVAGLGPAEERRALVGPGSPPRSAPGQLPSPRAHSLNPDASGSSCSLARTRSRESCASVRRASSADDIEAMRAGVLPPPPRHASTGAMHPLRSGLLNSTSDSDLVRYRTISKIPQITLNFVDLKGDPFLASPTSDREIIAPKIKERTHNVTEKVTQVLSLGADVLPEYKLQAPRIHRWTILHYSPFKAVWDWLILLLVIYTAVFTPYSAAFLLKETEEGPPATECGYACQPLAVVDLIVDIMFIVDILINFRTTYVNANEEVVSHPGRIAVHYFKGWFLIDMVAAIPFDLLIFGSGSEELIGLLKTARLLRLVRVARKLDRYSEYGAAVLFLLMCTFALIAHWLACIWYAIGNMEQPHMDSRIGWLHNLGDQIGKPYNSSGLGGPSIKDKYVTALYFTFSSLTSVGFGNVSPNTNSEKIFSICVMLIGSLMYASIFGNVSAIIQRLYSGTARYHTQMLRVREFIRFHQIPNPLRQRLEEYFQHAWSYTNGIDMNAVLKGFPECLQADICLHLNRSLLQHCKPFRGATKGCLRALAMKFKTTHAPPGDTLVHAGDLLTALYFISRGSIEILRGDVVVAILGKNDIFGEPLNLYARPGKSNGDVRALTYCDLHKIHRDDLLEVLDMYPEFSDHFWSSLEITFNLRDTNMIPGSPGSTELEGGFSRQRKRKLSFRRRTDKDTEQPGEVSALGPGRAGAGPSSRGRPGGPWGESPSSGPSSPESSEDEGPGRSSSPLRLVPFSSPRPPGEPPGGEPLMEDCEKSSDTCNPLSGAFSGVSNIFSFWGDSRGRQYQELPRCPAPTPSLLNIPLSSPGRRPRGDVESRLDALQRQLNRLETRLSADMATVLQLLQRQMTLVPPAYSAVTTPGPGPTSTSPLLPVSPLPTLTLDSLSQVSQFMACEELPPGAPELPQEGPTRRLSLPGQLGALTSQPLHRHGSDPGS
Thromboxane A2 receptor (Homo sapiens), sequence (P21731 whole entry): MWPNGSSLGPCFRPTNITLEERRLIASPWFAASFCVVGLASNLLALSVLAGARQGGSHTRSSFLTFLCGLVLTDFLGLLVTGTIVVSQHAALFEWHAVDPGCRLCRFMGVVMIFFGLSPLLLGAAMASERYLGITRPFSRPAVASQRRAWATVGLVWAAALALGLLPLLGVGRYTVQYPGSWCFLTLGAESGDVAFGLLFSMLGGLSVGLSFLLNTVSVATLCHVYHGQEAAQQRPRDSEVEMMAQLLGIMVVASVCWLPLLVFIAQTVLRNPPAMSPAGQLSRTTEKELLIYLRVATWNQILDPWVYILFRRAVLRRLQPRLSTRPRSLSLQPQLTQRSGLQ

## Cc1ccc(N2CCC(O)CC2)nc1C(=O)Nc1c(C)cc(C(=O)O)cc1C
[1]
  Cmax: 3100 ng/mL
Rattus norvegicus [2]
  Activity: Active
Cytochrome P450 1A2 [3]
  inhibition (INH): Not Active
[4]
  inhibition: inactive
Cytochrome P450 2B6 [5]
  inhibition (INH): Not Active
Cytochrome P450 2C8 [6]
  IC50: > 10 µM
[7]
  inhibition: 7%
[8]
  inhibition at 10 µM: -23%
Cytochrome P450 2D6 [9]
  IC50: > 10 µM
[10]
  inhibition: inactive
Cytochrome P450 2C19 [11]
  IC50: > 10 µM
[12]
  bioavailability: 75%
[13]
  Vd: 1.73 L/kg
[14]
  inhibition: 6%
[15]
  inhibition: -3%
Cytochrome P450 2C8 [16]
  inhibition (INH): Not Active
[17]
  Cmax: 1870 ng/mL
[18]
  AUC: 9670 ng·h/mL
[19]
  bioavailability: 34%
[20]
  inhibition: inactive
[21]
  inhibition: inactive
Cytochrome P450 2D6 [22]
  inhibition (INH): Not Active
[23]
  inhibition at 10 µM: -39%
Cytochrome P450 2C9 [24]
  inhibition (INH): Not Active
[25]
  Vd: 0.34 L/kg
[26]
  clearance: 10 mL/min/kg
[27]
  inhibition at 10 µM: 1%
Cytochrome P450 2C9 [28]
  IC50: > 10 µM
[29]
  inhibition: inactive
[30]
  solubility at 20 h, 2000 µM: 762 µg/mL (≈ 1990 µM)
Cytochrome P450 2B6 [31]
  IC50: > 10 µM
[32]
  inhibition: 14%
[33]
  half-life: 5.1 h
[34]
  inhibition: 5%
[35]
  half-life: 5.1 h
[36]
  inhibition: -4%
[37]
  clearance: 3 mL/min/kg
Rattus norvegicus [38]
  Activity: Dose-dependent effect
[39]
  inhibition: -8%
[40]
  inhibition: 3%
[41]
  inhibition: -2%
Cytochrome P450 2C19 [42]
  inhibition (INH): Not Active
[43]
  inhibition (INH): Not Active
Cytochrome P450 3A4 [44]
  inhibition (INH): Not Active
[45]
  inhibition: inactive
[46]
  AUC: 6320 ng·h/mL
[47]
  inhibition: 7%
Cytochrome P450 1A2 [48]
  IC50: > 10 µM
[49]
  inhibition: -8%
Cytochrome P450 3A4 [50]
  IC50: > 10 µM
[51]
  inhibition: 0%

## O=C(O)Cc1ccccc1Nc1c(Cl)cccc1Cl
Rattus norvegicus [52]
  Activity: Active
Rattus norvegicus [53]
  Activity: Active
